Reference: ChEMBL document CHEMBL2380267, “Structural optimization, biological evaluation, and application of peptidomimetic prostate specific antigen inhibitors” (J Med Chem, 2013)
Active and inactive are the calls of the source. The rule behind the calls is not given here. Non-standard residues stand in square brackets, D forms with d. Residues, ends and D or L forms follow the SMILES beside them. *: point of attachment. X4 = CC1(C)[C@@H]2C[C@H]1[C@]1(C)OB([C@@H](CCCBr)N*)O[C@@H]1C2; dboroNva(5-Br) = OB(O)[C@@H](CCCBr)N*; dboroPhe = OB(O)[C@@H](Cc1ccccc1)N*; Benzoyl(4-I) = O=C(c1ccc(I)cc1)*; X2 = CC(C)C[C@@H](N*)B(O)O; Nle = CCCC[C@H](N)C(=O)O; Cbz = O=C(OCc1ccccc1)*; Ahx = NCCCCCC(=O)O

How the values were obtained:
Mus musculus [1] = test: Biodistribution in tumor of nude mouse xenografted with human LNCAP cells expressing PSA at 230 to 580 uCi after 3 to 4 hrs by gamma counting analysis; type: ADME, organism-based, Neoplasm; details: in vivo
Method in brief: (§1)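 Single mice sacrificed at 2, 4 and 6 h (or 2 and 4 h). Liver, kidney, heart, brain, muscle and tumor weighed and gamma-counted. Counts corrected for background and decay; %ID/g calculated against 0.01 mL of dosing solution.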

Liver = test: Biodistribution in nude mouse liver xenografted with human LNCAP cells expressing PSA at 230 to 580 uCi after 2 hrs by gamma counting analysis; type: ADME, organism-based; details: in vivo; method in brief: as §1
Kidney = test: Biodistribution in nude mouse kidney xenografted with human LNCAP cells expressing PSA at 230 to 580 uCi after 2 hrs by gamma counting analysis; type: ADME, organism-based; details: in vivo; method in brief: as §1
[2] = Half life in ip dosed mouse; type: ADME, organism-based; details: in vivo
Method in brief: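 Four animals sacrificed per time point; plasma counts per second normalised to starting counts.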

[3] = Selectivity ratio of Ki for bovine pancreas chymotrypsin to Ki for human seminal fluid PSA
[4] = Inhibition of bovine pancreas chymotrypsin using Suc-AAPF-AMC as substrate measured for 30 mins by fluorescence assay; parameters: species or system Bos taurus
Method in brief: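 Inhibitor added from DMSO stock; substrate added last and AMC fluorescence read immediately. Ki = 1/slope × 1/(1+[S]/Km), from V0/Vi−1 plotted against [I].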

[5] = molecular target: T1, Prostate-specific antigen (Homo sapiens, UniProt P07288); test: Inhibition of PSA (unknown origin) using Mu-SRKSQQY-AMC as substrate by fluorescence assay
T1 sequence (P07288 whole entry): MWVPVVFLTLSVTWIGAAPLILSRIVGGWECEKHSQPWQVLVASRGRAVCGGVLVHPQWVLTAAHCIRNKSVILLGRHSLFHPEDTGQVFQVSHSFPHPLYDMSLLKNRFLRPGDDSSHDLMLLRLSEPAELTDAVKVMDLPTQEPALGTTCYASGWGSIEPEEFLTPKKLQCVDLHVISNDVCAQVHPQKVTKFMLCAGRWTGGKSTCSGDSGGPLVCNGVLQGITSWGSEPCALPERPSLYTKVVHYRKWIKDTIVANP
Method in brief: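 Inhibitor added from DMSO stock. AMC fluorescence (ex 370, em 465 nm) followed over 30 min in triplicate. Ki = 1/slope × 1/(1+[S]/Km), from V0/Vi−1 plotted against [I].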

[6] = molecular target: T1, Prostate-specific antigen; test: Inhibition of PSA (unknown origin)
[7] = Selectivity ratio of Ki for human seminal fluid PSA to Ki for bovine pancreas chymotrypsin
Mus musculus [8] = test: Inhibition of total PSA level in nude mouse serum xenografted with human LNCAP cells at 10 mg/kg, iv qd administered 5 days/week for 3 weeks measured 24 hrs post last dose by ELISA relative to control; type: functional
Method in brief: (§2)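 LNCaP xenograft-bearing nude mice dosed 10 mg/kg iv (sterile saline) once daily, five consecutive days/week for three courses; controls untreated. Serum free and total PSA measured by ELISA 24 h after the last dose, also expressed per g tumor.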

Mus musculus [9] = test: Inhibition of free PSA level in nude mouse serum xenografted with human LNCAP cells at 10 mg/kg, iv qd administered 5 days/week for 3 weeks measured 24 hrs post last dose by ELISA relative to control; type: functional; method in brief: as §2
LNCaP [10] = test: Antitumor activity against human LNCAP cells expressing PSA xenografted in nude mouse assessed as tumor incident at 10 mg/kg, iv qd administered 5 days/week for 3 weeks measured after 3 weeks; type: functional, organism-based; parameters: dose 10 mg/kg
Method in brief: (§3)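 Nude male mice (n = 10 per group) carrying subcutaneous PSA-producing LNCaP xenografts. Dosed 10 mg/kg iv once daily for three cycles of five consecutive days, compound in sterile saline; controls untreated. Tumor measured by caliper, volume = L × W × H × […]. Tumor size and body weight recorded twice per week.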

Mus musculus [11] = test: Toxicity in nude mouse xenografted with human LNCAP cells expressing PSA assessed as body weight loss at 10 mg/kg, iv qd measured 5 days/week for 3 weeks; type: organism-based; parameters: dose 10 mg/kg, route intravenous; details: in vivo; method in brief: as §3
LNCaP [12] = test: Antitumor activity against human LNCAP cells expressing PSA xenografted in nude mouse assessed as delay in tumor growth at 10 mg/kg, iv qd administered 5 days/week for 3 weeks measured after 2 weeks; type: functional, organism-based; parameters: dose 10 mg/kg; method in brief: as §3

Row | Compound | Ratio Ki [3] | Ki [4] | other results
1 | CCCC[C@H](NC(=O)[C@H](CCC(N)=O)NC(=O)[C@H](CO)NC(=O)C[C@H](Cc1ccc2ccccc2c1)NC(=O)CCCCCNC(=O)c1ccc([125I])cc1)C(=O)N[C@H](Cc1ccccc1)B(O)O |  |  | Drug uptake (Mus musculus [1]): Active; Drug uptake (Liver): Active; Drug uptake (Kidney): Active; half-life [2]: 2.7 h
2 | CCCC[C@H](NC(=O)[C@H](CCC(N)=O)NC(=O)[C@H](CO)NC(=O)[C@H](C)NC(=O)CCCCCN)C(=O)N[C@H](Cc1ccccc1)B(O)O (H-[Ahx]ASQ[Nle]-dboroPhe) | 0.12 | 36.2 nM | 
3 | CCCC[C@H](NC(=O)[C@H](CCC(N)=O)NC(=O)[C@H](CO)NC(=O)CCCCCN)C(=O)N[C@H](Cc1ccccc1)B(O)O | 0.17 | 3.77 nM | 
4 | CCCC[C@H](NC(=O)[C@H](CCC(N)=O)NC(=O)[C@H](CO)NC(=O)[C@H](CO)NC(=O)CCCCCN)C(=O)N[C@H](CC(C)C)B(O)O (H-[Ahx]SSQ[Nle]-X2) | 3.2 | 138 nM | 
5 | CCCC[C@H](NC(=O)[C@H](CCC(N)=O)NC(=O)[C@H](CO)NC(=O)C[C@H](Cc1ccc2ccccc2c1)NC(=O)CCCCCN)C(=O)N[C@H](Cc1ccccc1)B(O)O | 0.03 | 7.21 nM | 
6 | CCCC[C@H](NC(=O)[C@H](CCC(N)=O)NC(=O)[C@H](CO)NC(=O)[C@H](C)NC(=O)CCCCCN)C(=O)N[C@H](CCCBr)B(O)O (H-[Ahx]ASQ[Nle]-{dboroNva(5-Br)}) | 3.18 | 166 nM | 
7 | CCCC[C@H](NC(=O)[C@H](CCCCN)NC(=O)[C@H](CO)NC(=O)[C@H](CO)NC(=O)OCc1ccccc1)C(=O)N[C@H](CCCBr)B(O)O (Cbz-SSK[Nle]-{dboroNva(5-Br)}) | 8.13 | 197 nM | 
8 | CC(C)C[C@H](NC(=O)[C@H](CCCCN)NC(=O)[C@H](CO)NC(=O)[C@@H](N)CO)C(=O)N[C@H](C=O)CCC(N)=O (H-SSKLQ-aldehyde) |  |  | Ki [5]: 45000 nM
9 | CCCC[C@H](NC(=O)[C@H](CCC(N)=O)NC(=O)[C@H](CO)NC(=O)[C@H](Cc1ccccc1)NC(=O)CCCCCN)C(=O)N[C@H](CCCBr)B1O[C@@H]2C[C@H]3C[C@H](C3(C)C)[C@]2(C)O1 (H-[Ahx]FSQ[Nle]-X4) | 6.77 | 496 nM | 
10 | CCCC[C@H](NC(=O)[C@H](CCCCN)NC(=O)[C@H](CO)NC(=O)[C@H](CO)NC(=O)OCc1ccccc1)C(=O)N[C@H](Cc1ccccc1)B(O)O (Cbz-SSK[Nle]-dboroPhe) | 0.11 | 18.1 nM | 
11 | O=C(OCc1ccccc1)c1cccc(CC(=O)N2C(=O)[C@@H](Cc3ccc(O)cc3)[C@H]2C(=O)OCc2ccccc2)c1 |  |  | IC50 [6]: 226 nM
12 | CCCC[C@H](NC(=O)[C@H](CCC(N)=O)NC(=O)[C@H](CO)NC(=O)[C@H](Cc1ccccc1)NC(=O)CCCCCN)C(=O)N[C@H](Cc1ccccc1)B(O)O (H-[Ahx]FSQ[Nle]-dboroPhe) | 0.002 | 0.135 nM | Ratio Ki [7]: 450
13 | CCCC[C@H](NC(=O)[C@H](CCC(N)=O)NC(=O)[C@H](CO)NC(=O)[C@H](Cc1ccccc1)NC(=O)CCCCCN)C(=O)N[C@H](CCCBr)B(O)O (H-[Ahx]FSQ[Nle]-{dboroNva(5-Br)}) | 8.03 | 581 nM | inhibition in vivo at 10 mg/kg (Mus musculus [8]): 40%; inhibition in vivo at 10 mg/kg (Mus musculus [9]): 23%; Activity (LNCaP [10]): inactive; Activity (Mus musculus [11]): Non-toxic; Activity (LNCaP [12]): Active
14 | CCCC[C@H](NC(=O)[C@H](CCC(N)=O)NC(=O)[C@H](CO)NC(=O)[C@H](CO)NC(=O)CCCCCNC(=O)c1ccc([125I])cc1)C(=O)N[C@H](CCCBr)B(O)O |  |  | half-life [2]: 0.2 h
15 | CCCC[C@H](NC(=O)[C@H](CCC(N)=O)NC(=O)[C@H](CO)NC(=O)[C@H](Cc1ccccc1)NC(=O)CCCCCNC(=O)c1ccc([125I])cc1)C(=O)N[C@H](CCCBr)B(O)O |  |  | Drug uptake (Mus musculus [1]): Active; Drug uptake (Liver): Active; Drug uptake (Kidney): Active
16 | CCCC[C@H](NC(=O)[C@H](CCC(N)=O)NC(=O)[C@H](CO)NC(=O)[C@H](Cc1ccccc1)NC(=O)CCCCCNC(=O)c1ccc(I)cc1)C(=O)N[C@H](CCCBr)B(O)O ({Benzoyl(4-I)-Ahx}-FSQ[Nle]-{dboroNva(5-Br)}) | 10.1 | 653 nM | 
17 | CCCC[C@H](NC(=O)[C@H](CCC(N)=O)NC(=O)[C@H](CO)NC(=O)[C@H](Cc1ccccc1)NC(=O)CCCCCNC(=O)c1ccc([125I])cc1)C(=O)N[C@H](CCCBr)B1O[C@@H]2C[C@H]3C[C@H](C3(C)C)[C@]2(C)O1 |  |  | Drug uptake (Mus musculus [1]): Active; Drug uptake (Liver): Active; Drug uptake (Kidney): Active
18 | CCCC[C@H](NC(=O)[C@H](CCC(N)=O)NC(=O)[C@H](CO)NC(=O)C[C@H](Cc1ccc2ccccc2c1)NC(=O)CCCCCN)C(=O)N[C@H](CCCBr)B(O)O | 4.94 | 506 nM | 
19 | CCCC[C@H](NC(=O)[C@H](CCC(N)=O)NC(=O)[C@H](CO)NC(=O)CCCCCN)C(=O)N[C@H](CCCBr)B(O)O | 0.83 | 251 nM | 
